Most compounds without a hit are left out; they make up all but 9.4% or so of the library.
SKKanGAS inh – inhibitors of SKKanGAS S. pyogenes growth in kanamycin (SK-promoter or general growth effect); BacTiter-Glo, 6 h; inhibition, % at 7.5 µM; 1.3% of 300,000 active;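 active = mean replicate score, as percent of positive control median, at least 50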;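 also: strain carries kanamycin resistance gene driven by streptokinase promoter and grows in 40 µg/ml kanamycin; loss of luminescence reflects streptokinase promoter inhibition or plain growth inhibition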
T cruzi repl – blocks replication of Trypanosoma cruzi. 1.4% of 300,000 active. T. cruzi beta-gal in NIH3T3, luminescence, 90 h. inhibition, % (no concentration beside the values);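 active = mean inhibition across valid replicates above about 55%, limit read from the data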;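 also: signal also drops with host cell toxicity which is not excluded here; higher percent means less beta-gal luminescence so fewer parasites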
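System – NIH/3T3 host cells with β-galactosidase reporter T. cruzi · Doses – single 50 nL compound addition per well in DMSO · Reagent – 5000 T. cruzi trypomastigotes/well · Medium – Low-serum DMEM with 2% FBS · Timing – ≥90 h infection period, 3 h prior cell attachment · Evaluation – parasite load inhibition, % · Technique – GalScreen luminescence, 60 min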
L major viab – reduces viability of Leishmania major promastigotes; AID 1063; 9% of 200,000 active; inhibition, % at 10 µM; resazurin fluorescence viability; in the data active = inhibition above about 50%;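 also: promastigotes grown with compound for 44 hours at 28 °C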
Mdm2 MdmX PPI – inhibitors of human Mdm2/MdmX interaction. SaOS-2 split-luciferase Mdm2/MdmX complementation, luminescence. inhibition, % at 8 µM. 3% of 330,000 active. AID 485346;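 active = inhibition of at least 50% at 8 µM in the primary screen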
Target sequence (O15151 whole entry, looked up): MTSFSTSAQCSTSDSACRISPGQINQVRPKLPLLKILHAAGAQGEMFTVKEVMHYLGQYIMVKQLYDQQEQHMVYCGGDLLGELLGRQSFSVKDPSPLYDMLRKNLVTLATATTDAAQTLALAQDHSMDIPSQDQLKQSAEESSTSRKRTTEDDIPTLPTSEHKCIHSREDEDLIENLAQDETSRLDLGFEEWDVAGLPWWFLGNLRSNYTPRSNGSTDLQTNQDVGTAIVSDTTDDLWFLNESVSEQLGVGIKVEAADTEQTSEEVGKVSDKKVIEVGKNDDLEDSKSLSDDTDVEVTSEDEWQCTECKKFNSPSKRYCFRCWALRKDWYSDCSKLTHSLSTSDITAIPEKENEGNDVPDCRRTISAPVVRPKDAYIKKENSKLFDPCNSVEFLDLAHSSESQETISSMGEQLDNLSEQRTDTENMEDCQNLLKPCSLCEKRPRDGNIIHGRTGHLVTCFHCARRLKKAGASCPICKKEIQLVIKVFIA
Target sequence (Q00987 whole entry, looked up): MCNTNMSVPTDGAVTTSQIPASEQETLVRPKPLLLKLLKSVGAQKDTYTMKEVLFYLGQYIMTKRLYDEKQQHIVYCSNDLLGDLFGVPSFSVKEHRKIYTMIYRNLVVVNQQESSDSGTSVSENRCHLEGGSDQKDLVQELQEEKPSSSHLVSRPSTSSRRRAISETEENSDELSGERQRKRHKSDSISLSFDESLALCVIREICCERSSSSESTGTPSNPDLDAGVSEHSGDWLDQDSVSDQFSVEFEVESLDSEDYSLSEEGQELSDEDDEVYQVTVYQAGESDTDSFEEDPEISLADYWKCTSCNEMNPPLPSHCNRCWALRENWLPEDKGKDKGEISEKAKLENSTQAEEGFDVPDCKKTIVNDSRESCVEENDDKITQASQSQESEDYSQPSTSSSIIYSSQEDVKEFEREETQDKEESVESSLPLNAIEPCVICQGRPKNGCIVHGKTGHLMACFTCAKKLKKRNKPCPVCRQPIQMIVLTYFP
CSC inhib – blocks cancer stem cells; cancer stem cell-like cells viability, luminescence; inhibition, % at 7.5 µM; 1.1% of 300,000 active; AID 2717; in the data active = inhibition above about 75%; tested in HMLE shEcad cells
Beta apoptosis – blocks beta cell apoptosis. INS-1E cytokine-induced death, ATP luminescence, 48 h; percent of positive-control rescue, neutral wells zero. protection from apoptosis, % (test concentration not listed). AID 435005. 0.8% of 300,000 active;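 active = Every replicate reaches about 75%, or at least half do and their mean reaches it too, limit read from the data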;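 also: higher means more ATP so stronger rescue from cytokine killing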
Large screens that a line does not name were inactive.

CCC(C)NS(=O)(=O)c1ccc(S(=O)(=O)N(CCc2ccc(OC)c(OC)c2)Cc2cccs2)cc1 (stereo unspecified)	T cruzi repl 57, L major viab 55
CC1N(C)c2cc(NC(=O)c3ccco3)c(P(=O)(Nc3ccc([N+](=O)[O-])cc3)N3CCOCC3)cc2C1(C)C (stereo unspecified)	L major viab 55
N#Cc1ccc(NC(=O)c2cc(S(=O)(=O)N3CCOCC3)ccc2N2CCCC2)cc1	none (no result: L major viab)
Oc1ccc(N=Cc2cc(Br)c(N3CCOCC3)o2)cc1	L major viab 67 (no result: CSC inhib, Beta apoptosis)
CC(=O)Nc1ccc(SCC(=O)c2cc(C)n(CC(F)(F)F)c2C)cc1	L major viab 61
C=CCSC1=C(C#N)C(c2ccccc2Cl)C(C(=O)c2cccs2)C(O)(C(F)(F)F)N1 (stereo unspecified)	L major viab 88
O=[N+]([O-])c1ccc(C(O)CN2CCN(Cc3ccccc3)CC2)cc1 (stereo unspecified)	none (no result: L major viab)
COc1ccc(C)cc1S(=O)(=O)N(CC(=O)Nc1cc([N+](=O)[O-])ccc1C)c1ccc(C)c(C)c1	L major viab 99
CC1CCCCC1NCc1cccc([N+](=O)[O-])c1 (stereo unspecified)	L major viab 83
Cc1ccc(-c2nn(Cc3ccccc3)cc2/C=C/C(=O)O)cc1	none (no result: CSC inhib)
CC1CCN(C(=O)C(=O)c2cn(CC(=O)N3CCCCCC3)c3ccccc23)CC1	T cruzi repl 55 (no result: L major viab, CSC inhib)
Oc1ccc(Br)cc1-c1n[nH]c(=S)n1Cc1ccccc1	none (no result: L major viab)
CCO[C@H]1OC(C(=O)NC2CC2)=C[C@@H](C2CC2)[C@@H]1CCCO	none
CCCOc1ccc(/C=N/NC(=O)C2CCCN2S(=O)(=O)c2ccc(Cl)cc2)cc1 (stereo unspecified)	L major viab 59
Cc1ccc(OCC(=O)N2CCN(c3nnc(-c4ccc(C)cc4)c4ccccc34)CC2)cc1	T cruzi repl 61 (no result: CSC inhib)
COc1ccc(/C=C/c2ccc3c(Br)ccc(O)c3n2)cc1	SKKanGAS inh 85, CSC inhib 89 (no result: L major viab)
COCCCNC(=O)CCc1c(C)c2cc3c(C)coc3cc2oc1=O	none (no result: L major viab)
CCOC(=O)c1ccc(-n2c(O)c(/C=N/NC(=O)C3COc4ccccc4O3)c3ccccc3c2=O)cc1 (stereo unspecified)	SKKanGAS inh 103
Cn1nc(C(=O)NNC(=O)c2ccccc2Br)c2ccccc2c1=O	none (no result: SKKanGAS inh, T cruzi repl, L major viab, CSC inhib, Beta apoptosis)
COc1ccc(CC2(CO)CCN(C/C=C/c3ccccc3OC)CC2)cc1	L major viab 87 (no result: SKKanGAS inh)
CCOc1ccc(S(=O)(=O)N(CC(=O)N/N=C/c2ccc(-c3ccc([N+](=O)[O-])cc3)o2)c2ccccc2)cc1	none
N#Cc1ccccc1S(=O)(=O)N1CCN(S(=O)(=O)c2ccc(Br)c(C(=O)O)c2)CC1	none (no result: L major viab)
O=C(CCCN1C(=O)c2cccc3cccc(c23)C1=O)N1CCN(c2ccccc2O)CC1	L major viab 70
Cc1ccccc1NC(=O)c1oc(=O)c2ccccc2c1-c1ccccc1	none
Oc1ccc(C[C@@H]2CNC(=S)N2CCCCC2CCCCC2)cc1	CSC inhib 115
COCCSc1nnc(NC(=O)c2ccc([N+](=O)[O-])cc2)s1	none
CCOc1cc(/C=C2/SC(=S)N(Cc3ccccc3)C2=O)ccc1O	CSC inhib 76.3 (no result: L major viab)
O=C(Cc1ccccc1)NCC(=O)OCc1cccc([N+](=O)[O-])c1	none (no result: L major viab)
NC(=O)c1ccc(NC(=O)c2ccc(CN3CCOCC3)cc2)cc1	none
C(=N\Nc1cc(N2CCCCC2)ncn1)/c1ccco1	none (no result: L major viab)
O=C1C=C(NCCN2CCOCC2)C(=O)c2cnccc21	L major viab 99, Beta apoptosis 98 (no result: Mdm2 MdmX PPI)
CC1=C(C(=O)OC2CCCCC2)C(c2cccnc2)n2nnnc2N1 (stereo unspecified)	T cruzi repl 59
CC(=O)Nc1ccc(N=Cc2c(O)ccc3ccccc23)cc1	none (no result: L major viab)
COc1cc2c(-c3ccccc3)c(C)oc2cc1/C=N/NC(N)=S	T cruzi repl 89 (no result: L major viab)
COc1ccc(CC2(C)OC(c3ccc([N+](=O)[O-])cc3)=NN2C(C)=O)cc1 (stereo unspecified)	none (no result: L major viab)
CCOC(=O)C(=O)NNc1ccccc1OC	none (no result: L major viab)
C[C@@]12CCC=C[C@H]1[C@H](c1ccoc1)N(Cc1ccccc1)C2=O	none (no result: L major viab)
